Results published in ChEMBL document CHEMBL4406921, “Discovery of Axelopran (TD-1211): A Peripherally Restricted μ-Opioid Receptor Antagonist” (ACS Med Chem Lett, 2019).

How the values were obtained:
[1] = target: T1, Mu-type opioid receptor (Homo sapiens, UniProt P35372); test: Displacement of [3H]-DPN from recombinant human mu opioid receptor expressed in CHO-K1 cell membranes by radioligand binding assay
In short: (§1)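 Membranes from CHO-K1 cells stably transfected with human recombinant μ or δ receptor, or guinea pig κ receptor; competition with [3H]-DPN radioligand; affinity reported as pKi.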

[2] = target: Kappa-type opioid receptor (Cavia porcellus, UniProt P41144); test: Displacement of [3H]-DPN from guinea pig kappa opioid receptor expressed in CHO-K1 cell membranes by radioligand binding assay; in short: as §1
Kappa-type opioid receptor, sequence (P41144 whole entry): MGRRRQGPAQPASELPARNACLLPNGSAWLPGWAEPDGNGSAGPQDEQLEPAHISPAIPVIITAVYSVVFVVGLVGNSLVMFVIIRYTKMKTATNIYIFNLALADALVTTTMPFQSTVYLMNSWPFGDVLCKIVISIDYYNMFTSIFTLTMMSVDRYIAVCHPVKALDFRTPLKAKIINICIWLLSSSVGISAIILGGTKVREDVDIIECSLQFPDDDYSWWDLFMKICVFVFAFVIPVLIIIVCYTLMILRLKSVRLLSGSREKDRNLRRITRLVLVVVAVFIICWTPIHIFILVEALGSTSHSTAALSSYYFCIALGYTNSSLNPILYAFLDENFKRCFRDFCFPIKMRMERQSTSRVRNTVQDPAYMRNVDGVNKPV

[3] = target: T1, Mu-type opioid receptor; test: Antagonist activity at human recombinant mu opioid receptor expressed in CHO-K1 cell membranes assessed as intrinsic activity at 10 pM to 20 uM incubated for 30 mins in presence of Eu-GTP by DELFIA GTP binding assay relative to DAMGO
[4] = Half life in rat liver microsomes at 15 uM; format: ADME, Microsome
[5] = target: Delta-type opioid receptor (Homo sapiens, UniProt P41143); test: Displacement of [3H]-DPN from recombinant human delta opioid receptor expressed in CHO-K1 cell membranes by radioligand binding assay; in short: as §1
Delta-type opioid receptor, sequence (P41143 whole entry): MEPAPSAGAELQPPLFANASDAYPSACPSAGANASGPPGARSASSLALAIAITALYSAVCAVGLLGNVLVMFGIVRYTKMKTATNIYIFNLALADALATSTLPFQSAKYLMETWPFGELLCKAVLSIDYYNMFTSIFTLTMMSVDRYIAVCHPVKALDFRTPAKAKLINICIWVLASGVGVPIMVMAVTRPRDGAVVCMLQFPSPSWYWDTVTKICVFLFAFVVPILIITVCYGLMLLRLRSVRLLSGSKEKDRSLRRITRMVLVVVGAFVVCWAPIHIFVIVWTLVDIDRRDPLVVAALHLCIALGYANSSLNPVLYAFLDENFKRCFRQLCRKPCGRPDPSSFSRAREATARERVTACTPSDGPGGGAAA

[6] = Half life in dog liver microsomes at 3 uM; format: ADME, Canis lupus familiaris, Microsome
[7] = species on record: Mus musculus; test: Peripheral selectivity index, ratio of ID50 for inhibition of morphine-induced delays in gastric emptying in ICR mouse to ID50 for inhibition of morphine-induced delays in intestinal transit in ICR mouse; format: functional
[8] = Permeability coefficient, Kp in human Caco2 cells; format: ADME, cell-based; settings: Caco-2, read-out: Kp
[9] = system: Mus musculus; test: Inhibition of morphine-induced delays in gastric emptying in po dosed ICR mouse administered via gavage pretreated with compound and 30 mins later injected with morphine followed 5 mins later by ingestion of test meal and measured after 60 mins; format: functional; settings: for ED50: read-out: ID50 (the source's name)
In short: (§2)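 Mice dosed orally; reversal of morphine-induced delay in intestinal transit, delay in gastric emptying, or hot plate antinociception measured; dose-dependent responses fitted to give ID50 in mg/kg.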

[10] = Oral bioavailability in Sprague-Dawley rat at 5 mg/kg administered via gavage; format: ADME, organism-based; settings: in vivo
[11] = Cmax in Sprague-Dawley rat at 5 mg/kg, po administered via gavage; format: ADME, organism-based; design: dose 5 mg/kg, route oral; settings: in vivo
[12] = species on record: Mus musculus; test: Peripheral selectivity index, ratio of ID50 for inhibition of morphine-induced antinociceptive activity in ICR mouse to ID50 for inhibition of morphine-induced delays in intestinal transit in ICR mouse; format: functional
In short: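 Mice were dosed orally with antagonist at several doses and challenged with morphine. ID50 values were taken from dose-dependent reversal of morphine-induced hot plate antinociception (CNS) and of morphine-induced delay in intestinal transit (peripheral). The index is the hot plate ID50 divided by the intestinal transit ID50.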

[13] = AUC(0 to t) in Sprague-Dawley rat at 5 mg/kg, po administered via gavage; format: ADME, organism-based; settings: in vivo
[14] = system: Mus musculus; test: Inhibition of morphine-induced delays in intestinal transit in po dosed ICR mouse administered via gavage pretreated with compound and 30 mins later injected with morphine followed 5 mins later by ingestion of test meal and measured after 60 mins; format: functional; settings: for ED50: read-out: ID50 (the source's name); in short: as §2
[15] = Half life in rat liver microsomes at 3 uM; format: ADME, Microsome
[16] = system: Mus musculus; test: Inhibition of morphine-induced antinociceptive activity in po dosed ICR mouse administered via gavage pretreated with compound and 30 mins later injected with morphine and measured after 30 mins by hot plate test; format: functional; in short: as §2
[17] = Half life in human liver microsomes at 3 uM; format: ADME, Microsome
[18] = Half life in Sprague-Dawley rat at 5 mg/kg, po administered via gavage; format: ADME, organism-based; settings: in vivo
[19] = AUC(0 to t) in Sprague-Dawley rat at 100 mg/kg, po administered via gavage; format: ADME, organism-based; settings: in vivo
[20] = Cmax in Sprague-Dawley rat at 100 mg/kg, po administered via gavage; format: ADME, organism-based; design: dose 100 mg/kg, route oral; settings: in vivo
[21] = Half life in Sprague-Dawley rat at 100 mg/kg, po administered via gavage; format: ADME, organism-based; settings: in vivo
In short: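 Male Sprague–Dawley rats received 100 mg/kg by oral gavage, with n = 3. Plasma half-life was taken from the pharmacokinetic profile alongside Cmax, AUC(0–t) and oral bioavailability.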

[22] = Oral bioavailability in Sprague-Dawley rat at 100 mg/kg administered via gavage; format: ADME, organism-based; settings: in vivo
[23] = Oral bioavailability in human; format: ADME, organism-based; settings: in vivo

T1 sequence (P35372 whole entry): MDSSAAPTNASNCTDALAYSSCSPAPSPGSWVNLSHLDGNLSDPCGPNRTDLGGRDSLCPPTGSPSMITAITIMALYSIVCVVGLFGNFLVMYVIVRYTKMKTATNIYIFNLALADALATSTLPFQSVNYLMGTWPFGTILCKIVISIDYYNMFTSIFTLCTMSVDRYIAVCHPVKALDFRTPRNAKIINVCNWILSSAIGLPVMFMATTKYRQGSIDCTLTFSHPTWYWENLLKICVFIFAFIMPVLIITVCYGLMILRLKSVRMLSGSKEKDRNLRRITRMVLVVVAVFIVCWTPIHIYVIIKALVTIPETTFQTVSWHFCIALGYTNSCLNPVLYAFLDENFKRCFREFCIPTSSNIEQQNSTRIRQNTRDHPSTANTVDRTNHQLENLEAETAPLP

Work on `NC(=O)c1cccc([C@H]2C[C@H]3CC[C@@H](C2)N3CCN(CC2CCCCC2)C(=O)C(F)(F)F)c1` yielded a Ki [1] of 0.794 nM, a Ki [2] of 1 nM and an Intrinsic activity [3] of 9%. For the same molecule, the half-life at 15 µM [4] was 0.05 h and the Ki [5] was 10 nM.

With `CS(=O)(=O)CC(=O)N(CCN1[C@@H]2CC[C@H]1C[C@@H](c1cccc(C(N)=O)c1)C2)CC1CCCCC1` the Ki [1] was 0.1 nM, the Ki [2] was 0.1 nM and the Intrinsic activity [3] was 0%. For the same molecule, the half-life at 3 µM [6] was 0.467 h, the “Selectivity Index” value [7] was 73 and the Papp [8] was 18 ×10⁻⁶ cm/s. For the same molecule, the inhibition [9] was “Dose-dependent effect”, the ED50 [9] was 0.33 mg/kg and the Ki [5] was 1.26 nM. The bioavailability [10] was 60%, the Cmax [11] was 880 ng/mL and the “Selectivity Index” value [12] was 49. For the same molecule, the AUC(0-t) [13] was 1300 ng·h/mL, the inhibition [14] was “Dose-dependent effect” and the ED50 [14] was 0.49 mg/kg. The half-life at 3 µM [15] was 0.833 h, the inhibition [16] was “Dose-dependent effect” and the ED50 ([16]; read-out: ID50 (the source's name)) was 24 mg/kg. For the same molecule, the half-life at 3 µM [17] was 1.5 h and the half-life [18] was 1 h.

For `NC(=O)c1cccc([C@H]2C[C@H]3CC[C@@H](C2)N3CCNCC2CCCCC2)c1`, the Ki [1] was 0.251 nM, the Ki [2] was 0.158 nM and the Intrinsic activity [3] was 12%. The half-life at 15 µM [4] was 0.7 h and the Ki [5] was 6.31 nM.

Molecule `C[N+]1(CC2CC2)CC[C@]23c4c5ccc(O)c4O[C@H]2C(=O)CC[C@@]3(O)[C@H]1C5.[Br-]` (some centres not stated) [METHYLNALTREXONE BROMIDE] has an AUC(0-t) [19] of 490 ng·h/mL, an Intrinsic activity [3] of 19% and a half-life at 3 µM [6] of over 1.5 h. For the same molecule, the Cmax [20] was 570 ng/mL, the Papp [8] was 2 ×10⁻⁶ cm/s and the ED50 [9] was 25 mg/kg. It also gave a half-life [21] of 2.8 h, a bioavailability [22] of 2.6% and a bioavailability [23] of under 1%. For the same molecule, the ED50 [14] was 67 mg/kg, the half-life at 3 µM [15] was over 1.5 h and the half-life at 3 µM [17] was over 1.5 h.
